Source: ChEMBL document CHEMBL1649414, “Synthesis and antiprotozoal activity of N-alkoxy analogues of the trypanocidal lead compound 4,4'-bis(imidazolinylamino)diphenylamine with improved human blood-brain barrier permeability” (J Med Chem, 2011)
The source made the active and inactive calls. The rule behind the calls is not given here.

Assays:
[1] = test system: Trypanosoma brucei rhodesiense; experiment: Antiprotozoal activity against bloodstream forms of Trypanosoma brucei rhodesiense STIB900 by alamar blue assay; type: functional, organism-based
Outline: (§1)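 Alamar blue read-out; IC50 determined against bloodstream-form STIB900 trypanosomes, axenically grown L. donovani MHOM/ET/67/L82 amastigotes, or rat skeletal myoblast L-6 cells (cytotoxicity).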

Plasmodium falciparum = experiment: Antiprotozoal activity against chloroquine and pyrimethamine-resistant erythrocytic stages of Plasmodium falciparum K1 by [3H]hypoxanthine incorporation assay; type: functional, organism-based
Outline: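 P. falciparum K1 (chloroquine- and pyrimethamine-resistant) erythrocytic stages; IC50 determined by [3H]hypoxanthine incorporation assay.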

[2] = Selectivity index, ratio of IC50 for rat L6 cells to IC50 for Trypanosoma brucei rhodesiense STIB900; type: toxicity, cell-based; conditions: L6 cells versus Trypanosoma brucei rhodesiense STIB900, read-out: Ratio IC50
Outline: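 Selectivity index = IC50 (rat L-6 myoblasts)/IC50 (T. b. rhodesiense STIB900 bloodstream forms). Both IC50 values were determined by Alamar blue assay.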

Leishmania donovani = experiment: Antiprotozoal activity against amastigotes of Leishmania donovani MHOM/ET/67/L82 by alamar blue assay; type: functional, organism-based; outline: as §1
[3] = Selectivity index, ratio of IC50 for rat L6 cells to IC50 for chloroquine and pyrimethamine-resistant erythrocytic stages of Plasmodium falciparum K1; type: toxicity, cell-based; conditions: L6 cells versus Plasmodium falciparum K1 erythrocytic stages, read-out: Ratio IC50
Outline: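 Selectivity index = IC50 (rat L-6 myoblasts, Alamar blue assay)/IC50 (P. falciparum K1 erythrocytic stages, [3H]hypoxanthine incorporation assay).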

L6 = experiment: Cytotoxicity against rat L6 cells; type: cell-based; outline: as §1
Trypanosoma cruzi = experiment: Antiprotozoal activity against trypomastigote forms of Trypanosoma cruzi Tulahuen C2C4 expressing LacZ by colorimetric CPRG assay
[4] = test system: Trypanosoma brucei rhodesiense; experiment: Antitrypanosomal activity against Trypanosoma brucei rhodesiense STIB900 infected in NMRI mouse assessed as host survival after 60 days at 20 mg/kg, ip qd for 4 days administered after 3 to 6 days postinfection; type: functional, organism-based; set-up: dose 20 mg/kg
Outline: (§2)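 Female NMRI mice infected ip with 2 10^4 bloodstream STIB900 forms; groups of four dosed ip (4 × 20 mg/kg) or orally (4 × 50 mg/kg) on days 3–6 post-infection; untreated infected controls. Tail-blood parasitemia followed to day 60; surviving aparasitemic mice at day 60 counted cured; mean survival and relapse days recorded.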

[5] = test system: Trypanosoma brucei rhodesiense; experiment: Antitrypanosomal activity against Trypanosoma brucei rhodesiense STIB900 infected in NMRI mouse assessed as host survival after 60 days at 50 mg/kg, po qd for 4 days administered after 3 to 6 days postinfection; type: functional, organism-based; set-up: dose 50 mg/kg; outline: as §2
[6] = test system: Trypanosoma brucei rhodesiense; experiment: Antitrypanosomal activity against Trypanosoma brucei rhodesiense STIB900 infected in NMRI mouse assessed as day of host death after 60 days at 20 mg/kg, ip qd for 4 days administered after 3 to 6 days postinfection; type: functional; conditions: route intraperitoneal
Outline: (§3)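 Female NMRI mice infected ip with 2 104 bloodstream forms of T. b. rhodesiense STIB900. Groups of four mice were treated ip (4 × 20 mg/kg) or po (4 × 50 mg/kg) on four consecutive days, days 3–6 postinfection. Untreated infected controls were included. Tail blood parasitemia was monitored to day 60. Day of death was recorded (cured mice counted as >60) to give mean survival days.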

[7] = test system: Trypanosoma brucei rhodesiense; experiment: Antitrypanosomal activity against Trypanosoma brucei rhodesiense STIB900 infected in NMRI mouse assessed as day of host death after 60 days at 50 mg/kg, po qd for 4 days administered after 3 to 6 days postinfection; type: functional; outline: as §3

| SMILES | IC50 [1] [µM] | IC50 (Plasmodium falciparum) [µM] | selectivity ratio [2] | IC50 (Leishmania donovani) [µM] | selectivity ratio [3] | IC50 (L6) [µM] | IC50 (Trypanosoma cruzi) [µM] | Activity [4] | Activity [5] | Activity [6] [days] | Activity [7] [days] |
| --- | --- | --- | --- | --- | --- | --- | --- | --- | --- | --- | --- |
| c1cc(Nc2ccc(NC3=NCCS3)cc2)ccc1NC1=NCCS1 | 11.1 | 2.43 | 4.7 | 120 | 21 | 52 | 30 | – | – | – | – |
| c1cc(Nc2ccc(NC3=NCCN3)cc2)ccc1NC1=NCCN1 | – | 0.009 | 3070 | – | 24100 | – | – | Active | inactive | >60 | 7.75 |
| ON1CCN=C1Nc1ccc(Nc2ccc(NC3=NCCN3O)cc2)cc1 | 0.37 | 0.055 | 236 | 58 | 1670 | 92 | > 204 | inactive | inactive | 25.3 | 7 |
| CON(CCNC(=S)Nc1ccc(Nc2ccc(NC(=S)NCCN(OC)S(=O)(=O)c3ccccc3[N+](=O)[O-])cc2)cc1)S(=O)(=O)c1ccccc1[N+](=O)[O-] | 61.3 | 1.81 | – | 68 | – | > 107 | > 108 | – | – | – | – |
| CCON(CCNC(=S)Nc1ccc(Nc2ccc(NC(=S)NCCN(OCC)S(=O)(=O)c3ccccc3[N+](=O)[O-])cc2)cc1)S(=O)(=O)c1ccccc1[N+](=O)[O-] | 14.9 | 1.94 | – | 14 | 35 | 67 | > 104 | – | – | – | – |
| O=C1c2ccccc2C(=O)N1CCN(OCc1ccccc1)C(=S)Nc1ccc(Nc2ccc(NC(=S)N(CCN3C(=O)c4ccccc4C3=O)OCc3ccccc3)cc2)cc1 | 86.7 | 1.36 | – | 36 | – | > 102 | > 100 | – | – | – | – |
| c1cc(Nc2ccc(NC3=NCCN3OC3CCCCO3)cc2)ccc1NC1=NCCN1OC1CCCCO1 (stereo not given) | 1.18 | 0.75 | 17 | 41 | 26 | 20 | 24 | inactive | inactive | 7 | 7 |
| CON(CCN1C(=O)c2ccccc2C1=O)C(=S)Nc1ccc(Nc2ccc(NC(=S)N(CCN3C(=O)c4ccccc4C3=O)OC)cc2)cc1 | 73.8 | 2.64 | – | 69 | – | > 124 | > 124 | – | – | – | – |
| CCON1CCN=C1Nc1ccc(Nc2ccc(NC3=NCCN3OCC)cc2)cc1 | 0.73 | 0.59 | 55 | 62 | 68 | 40 | 87 | inactive | inactive | 7 | 7 |
| CON1CCN=C1Nc1ccc(Nc2ccc(NC3=NCCN3OC)cc2)cc1 | 0.83 | 0.45 | 65.6 | 39 | 120 | 54 | 136 | inactive | inactive | 7 | 7 |
| c1ccc(CON2CCN=C2Nc2ccc(Nc3ccc(NC4=NCCN4OCc4ccccc4)cc3)cc2)cc1 | 0.32 | 0.2 | 34.7 | 104 | 56 | 11 | 6.6 | inactive | inactive | 7 | 7 |
